Series [1] concerns the target Translocator protein (Rattus norvegicus, UniProt P16257). The series can be described thus: Displacement of [11C]-PK-11195 from TPSO in Sprague-Dawley rat brain homogenate after 30 mins by gamma counting. The class given is tissue-based.
A short description of series [2]: Lipophilicity, log D of the compound in octanol-phosphate buffer at pH 7.4 by shake flask method. It counts as physicochemical. Summed up:
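Radioligand (~200000 cpm) shaken with n-octanol (3.0 g) and 0.1 M sodium phosphate buffer pH 7.4 (3.0 g). Vortexed 3 min at room temperature, centrifuged 3500 rpm for 5 min. Phases weighed and counted; organic layer repartitioned until consistent. LogD = log of the cpm/g octanol to cpm/g buffer ratio. Triplicate.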

For series [3], the system named is Lung. The series can be described thus: Drug uptake in Sprague-Dawley rat lung at 0.18 nmol, iv pretreated with unlabeled (R)-PK11195 by PET scanning. It counts as ADME, organism-based. To be noted: in vivo. Summed up: (§1)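 Male Sprague-Dawley rats (6–8 weeks old), isoflurane-anesthetized, prone. ROIs on lung, heart, kidney, liver, small intestine and cardiac blood pool. Uptake decay-corrected to injection time and expressed as SUV (body-weight normalized). n = 4, mean ± SD.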

Series [4] relates to Heart. The series is described as follows: Drug uptake in Sprague-Dawley rat heart at 0.18 nmol, iv pretreated with unlabeled (R)-PK11195 by PET scanning. To be noted: in vivo. The class given is ADME, organism-based. Summed up:
(§2)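 Isoflurane-anesthetized Sprague-Dawley rats underwent 30-min PET after iv [11C]radioligand, with unlabeled blocker given iv 1 min before tracer. Blockers were (R)-PK11195 at 3.0 mg/kg or AC-5216 at 1.0 mg/kg in 300 μL saline with 10% ethanol and 5% polysorbate 80. Regional uptake was decay-corrected SUV (n = 4).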

For series [5], the system named is Kidney. The series is described as follows: Drug uptake in Sprague-Dawley rat kidney at 0.18 nmol, iv pretreated with unlabeled (R)-PK11195 by PET scanning. It counts as ADME, organism-based. The conditions noted are these: in vivo. Summed up: as §1
The test system of series [6] is Lung. The series can be described thus: Drug uptake in Sprague-Dawley rat lung at 0.18 nmol, iv pretreated with unlabeled AC-5216 by PET scanning. It counts as ADME, organism-based. To be noted: in vivo. Summed up: as §1
Series [7] deals with Heart. The series is described as follows: Drug uptake in Sprague-Dawley rat heart at 0.18 nmol, iv pretreated with unlabeled AC-5216 by PET scanning. It counts as ADME, organism-based. The conditions noted are these: in vivo. Summed up:
as §2

For series [8], the system named is Kidney. The series can be described thus: Drug uptake in Sprague-Dawley rat kidney at 0.18 nmol, iv pretreated with unlabeled AC-5216 by PET scanning. The conditions noted are these: in vivo. The class given is ADME, organism-based. Summed up: as §1
Series [9] concerns Liver. The series can be described thus: Drug uptake in Sprague-Dawley rat liver at 0.18 nmol, iv pretreated with unlabeled (R)-PK11195 measured after 27.5 mins by PET scanning relative to control. It counts as ADME, organism-based. The conditions noted are these: in vivo. Summed up: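 Male Sprague-Dawley rats, 6-8 weeks old, under isoflurane, prone. An unlabeled TSPO blocking ligand (3.0 mg/kg) was injected 1 min before the iv radioligand (16-18 MBq/200 μL). A liver ROI was decay-corrected and expressed as SUV normalized to injected activity and body weight. The 27.5-min value was compared with unblocked controls; n = 4.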

Series [10] relates to Liver. The series is described as follows: Drug uptake in Sprague-Dawley rat liver at 0.18 nmol, iv pretreated unlabeled AC-5216 measured after 27.5 mins by PET scanning relative to control. The class given is ADME, organism-based. To be noted: in vivo. Summed up: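 Male Sprague-Dawley rats, 6-8 weeks, isoflurane-anesthetized. A blocking TSPO ligand (1.0 mg/kg, in 300 μL saline with 10% ethanol and 5% polysorbate 80) was injected 1 min before iv radioligand (16-18 MBq/200 μL). Liver ROI as decay-corrected SUV (injected activity, body weight), 27.5-min value versus controls; n = 4.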

The subject of series [11] is Blood. The series can be described thus: Drug uptake in Sprague-Dawley rat cardiac blood pool at 0.18 nmol, iv after 27.5 mins by PET scanning. It counts as ADME, organism-based. To be noted: in vivo. Summed up: (§3)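 Isoflurane-anesthetized male Sprague-Dawley rats lay prone and received an iv bolus of [11C]radioligand in 200 μL. 3D list-mode emission scans ran 30 min from injection. Regions of interest were drawn on the organs and cardiac blood pool. Uptake was decay-corrected to injection time and expressed as SUV (normalized to injected radioactivity and body weight). Values are mean of n = 4.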

Series [12] concerns Liver. The series can be described thus: Drug uptake in Sprague-Dawley rat liver at 0.18 nmol, iv after 27.5 mins by PET scanning. The conditions noted are these: in vivo. The class given is ADME, organism-based. Summed up: as §1
Series [13] concerns Lung. The series can be described thus: Drug uptake in Sprague-Dawley rat lung at 0.18 nmol, iv up to 30 mins by PET scanning. It counts as ADME, organism-based. The conditions noted are these: in vivo, 0.5 h. Summed up: as §1
For series [14], the system named is Heart. The series can be described thus: Drug uptake in Sprague-Dawley rat heart at 0.18 nmol, iv up to 30 mins by PET scanning. It counts as ADME, organism-based. The conditions noted are these: in vivo, 0.5 h. Summed up:
as §3

Series [15] has as its system Kidney. The series can be described thus: Drug uptake in Sprague-Dawley rat kidney at 0.18 nmol, iv up to 30 mins by PET scanning. The class given is ADME, organism-based. To be noted: in vivo, 0.5 h. Summed up:
as §1

For series [16], the system named is Liver. The series can be described thus: Drug uptake in Sprague-Dawley rat liver at 0.18 nmol, iv up to 30 mins by PET scanning. The class given is ADME, organism-based. The conditions noted are these: in vivo, 0.5 h. Summed up: as §1
For series [17], the system named is Blood. The series is described as follows: Drug uptake in Sprague-Dawley rat cardiac blood pool at 0.18 nmol, iv up to 30 mins by PET scanning. The conditions noted are these: in vivo, 0.5 h. The class given is ADME, organism-based. Summed up: as §3
The test system of series [18] is Intestine. The series is described as follows: Drug uptake in Sprague-Dawley rat small intestine at 0.18 nmol, iv up to 30 mins by PET scanning. It counts as ADME, organism-based. To be noted: in vivo, 0.5 h. Summed up:
as §1

Series [19] has as its system Lung. The series can be described thus: Drug uptake in Sprague-Dawley rat lung at 0.18 nmol, iv after 2 mins by PET scanning. It counts as ADME, organism-based. The conditions noted are these: in vivo. Summed up:
as §1

In series [20] the test system is Heart. The series can be described thus: Drug uptake in Sprague-Dawley rat heart at 0.18 nmol, iv after 2 mins by PET scanning. The class given is ADME, organism-based. The conditions noted are these: in vivo. Summed up:
as §3

Series [21] relates to Kidney. The series is described as follows: Drug uptake in Sprague-Dawley rat kidney at 0.18 nmol, iv after 2 mins by PET scanning. To be noted: in vivo. It counts as ADME, organism-based. Summed up: as §1
For series [22], the system named is Liver. The series is described as follows: Drug uptake in Sprague-Dawley rat liver at 0.18 nmol, iv after 2 mins by PET scanning. The class given is ADME, organism-based. To be noted: in vivo. Summed up:
as §1

Series [23] relates to Blood. The series can be described thus: Drug uptake in Sprague-Dawley rat cardiac blood pool at 0.18 nmol, iv after 2 mins by PET scanning. It counts as ADME, organism-based. The conditions noted are these: in vivo. Summed up:
as §3

The test system of series [24] is Lung. The series is described as follows: Drug uptake in Sprague-Dawley rat lung at 0.18 nmol, iv after 27.5 mins by PET scanning. It counts as ADME, organism-based. The conditions noted are these: in vivo. Summed up: as §1
Series [25] deals with Heart. The series is described as follows: Drug uptake in Sprague-Dawley rat heart at 0.18 nmol, iv after 27.5 mins by PET scanning. It counts as ADME, organism-based. The conditions noted are these: in vivo. Summed up: as §3
Series [26] has as its system Kidney. The series is described as follows: Drug uptake in Sprague-Dawley rat kidney at 0.18 nmol, iv after 27.5 mins by PET scanning. The conditions noted are these: in vivo. It counts as ADME, organism-based. Summed up:
as §1

SMILES strings stand for the structures. pKi: −log10 of the molar value.

Translocator protein, sequence (P16257 whole entry, looked up): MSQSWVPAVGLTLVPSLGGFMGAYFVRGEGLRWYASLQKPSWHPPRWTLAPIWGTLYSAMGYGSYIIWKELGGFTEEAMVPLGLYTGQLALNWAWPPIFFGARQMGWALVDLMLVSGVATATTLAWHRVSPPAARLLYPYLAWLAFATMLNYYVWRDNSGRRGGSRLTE

As to `CN(Cc1cccnc1)C(=O)Cn1c(=O)n(C)c2cnc(-c3ccccc3)nc21`, in series [1], the pKi is 7.40. This compound yielded a pH-dependent lipophilicity (logD) in series [2] of 1.81.
Turning to `CCN(Cc1cccnc1)C(=O)Cn1c(=O)n([11CH3])c2cnc(-c3ccccc3)nc21`, the Drug uptake entry in series [3], in [4], in series [5], in series [6], in [7] and in series [8] was “Not Active” throughout. In addition, the Drug uptake result in series [13], in series [14], in series [15], in [16], in series [17] and in series [18] was “Active” in each case. The “fold change (FC)” value in series [9] and in series [10] was 1.5 in each case. Also, the SUV stood at 0.4 in series [11]; 0.5 in [12]; 3.4 in series [19]; 4.6 in [20]; 3.3 in series [21]; 1.6 in series [22]. Also, the SUV in series [23] was determined as 3; in series [24], 0.5; in series [25] it was 0.9; in [26], 1.

The values above are taken from ChEMBL document CHEMBL2203116, “Synthesis and evaluation of novel carbon-11 labeled oxopurine analogues for positron emission tomography imaging of translocator protein (18 kDa) in peripheral organs” (J Med Chem, 2011).
